The source made the active and inactive calls. The calls are words filed in the database; no cut-off is given here.
Columns and labels:
[1] = Area under curve at 1 uM/dg administered intravenously; type: ADME; conditions: iv
In short: (§1)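 Male Sprague-Dawley rats (300 g) carrying arterial catheters, used 24 h after surgery; animals dosed orally were starved 18 h beforehand. Blood was sampled at intervals up to 12 h after dosing. Drug levels were measured by HPLC with fluorescence detection (ex 285, em 365) or by GC/MS, calibrated against spiked blank blood. AUC was taken from concentration-time curves; n = 4–6.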

[2] = Area under curve at 20 uM/dg administered perorally; type: ADME; conditions: po; in short: as §1
[3] = Maximum concentration of the drug at 1 umol/dg administered intravenously; type: ADME, organism-based; design: route intravenous; conditions: in vivo, iv
In short: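 Male Sprague-Dawley rats (300 g) with arterial catheters were dosed 24 h after surgery; orally dosed rats were starved 18 h beforehand. Blood was sampled at intervals up to 12 h and analysed by HPLC with fluorescence detection (ex 285, em 365) or by GC/MS. Cmax is in pmol/mL and tmax in min, mean ± SEM, n = 4–6.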

[4] = Maximum concentration of the drug at 20 umol/dg administered perorally; type: ADME, organism-based; design: route oral; conditions: in vivo, po
In short: (§2)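 Male Sprague-Dawley rats (300 g) with arterial catheters, used 24 h after surgery; rats dosed orally were starved 18 h. Drug was given po or iv. Blood (100–250 μL) was sampled at intervals up to 12 h and assayed by HPLC-fluorescence (ex 285, em 365) or GC/MS against spiked blank-blood standard curves. Cmax and tmax were taken from concentration–time curves; n = 4–6.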

[5] = Bioavailability in rat; type: ADME, organism-based; conditions: in vivo
In short: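 Blood was drawn at intervals up to 12 h and assayed by HPLC-fluorescence or GC/MS against spiked blank-blood standards. F is the ratio of oral to intravenous areas under the blood concentration-time curves; n = 4–6.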

[6] = Time taken to reach the maximum concentration of compound at 1 uM/dg administered intravenously; type: ADME, organism-based; conditions: in vivo, iv; in short: as §2
[7] = Half life of compound at 1 uM/dg administered intravenously; type: ADME, organism-based; conditions: in vivo, iv; in short: as §1
Rattus norvegicus [8] = organism: Rattus norvegicus; assay: Compound was tested for 5-HT behavioral response in reserpine pretreated rats; +5HT syndrome; type: functional, organism-based
In short: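 Male Sprague-Dawley rats (200–300 g) were given reserpine 5 mg/kg sc 18 h before testing, then the test drug sc in the neck (n = 4). Motor activity was recorded by photocells for 30 min, with gross behaviour observed throughout. 5-HT syndrome: flat body posture, extended limbs, reciprocal forepaw treading. DA response: locomotion and stereotypies.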

Rattus norvegicus [9] = assay: In vivo evaluation for 5-HTP accumulation in the corpus striatum in male rats (po); type: functional
In short: (§3)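 Male Sprague-Dawley rats were pretreated with reserpine 5 mg/kg sc 18 h before dosing. DOPA and 5-HTP in limbic system, striatum and hemispheres were measured by HPLC with electrochemical detection. Dose-response curves used 4–6 dose levels (n = 4) for each region; ED50 was estimated graphically. Partial responses are given as the maximal % reduction at the highest dose tested.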

Rattus norvegicus [10] = assay: In vivo evaluation for 5-HTP accumulation in the corpus striatum in male rats.(sc); type: functional
In short: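 Male Sprague-Dawley rats (200–300 g), reserpine-pretreated (5 mg/kg sc, 18 h before). Test drug was given sc in 4–6 doses (n = 4 per dose), with separate curves per brain area. 5-HTP in corpus striatum was measured by HPLC with electrochemical detection. ED50 was read from the dose–response curve.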

Rattus norvegicus [11] = assay: In vivo evaluation for 5-HTP accumulation in the hemispheres in male rats (po); type: functional; in short: as §3
Rattus norvegicus [12] = assay: In vivo evaluation for 5-HTP accumulation in the hemispheres in male rats (sc); type: functional; in short: as §3
Rattus norvegicus [13] = assay: In vivo evaluation for 5-HTP accumulation in the limbic system in male rats (po); type: functional; in short: as §3
Rattus norvegicus [14] = assay: In vivo evaluation for 5-HTP accumulation in the limbic system in male rats (sc); type: functional; in short: as §3
Rattus norvegicus [15] = assay: In vivo evaluation for DOPA accumulation in the corpus striatum in male rats at highest test dose of 45 uM/Kg; inactive; type: functional, organism-based; in short: as §3
Rattus norvegicus [16] = assay: In vivo evaluation for DOPA accumulation in the hemispheres in male rats at highest test dose of 45 uM/Kg; inactive; type: functional, organism-based; in short: as §3
Rattus norvegicus [17] = assay: In vivo evaluation for DOPA accumulation in the limbic system in male rats at highest test dose of 45 uM/Kg; inactive; type: functional, organism-based; in short: as §3
Rattus norvegicus [18] = assay: Maximal reduction in percent (Partial response) of DOPA accumulation rat corpus striatum at highest test dose of 61 uM/Kg (po); type: functional; in short: as §3
Rattus norvegicus [19] = assay: Maximal reduction in percent (Partial response) of DOPA accumulation rat hemispheres at highest test dose of 61 uM/Kg (po); Inactive; type: functional, organism-based; in short: as §3
Rattus norvegicus [20] = assay: Maximal reduction in percent (Partial response) of DOPA accumulation rat limbic system at highest test dose of 61 uM/Kg (po); type: functional
D(2) dopamine receptor = D(2) dopamine receptor (Rattus norvegicus, UniProt P61169); assay: Displacement of [3H]spiperone from dopamine receptor D2
Chain of D(2) dopamine receptor (P61169 whole entry): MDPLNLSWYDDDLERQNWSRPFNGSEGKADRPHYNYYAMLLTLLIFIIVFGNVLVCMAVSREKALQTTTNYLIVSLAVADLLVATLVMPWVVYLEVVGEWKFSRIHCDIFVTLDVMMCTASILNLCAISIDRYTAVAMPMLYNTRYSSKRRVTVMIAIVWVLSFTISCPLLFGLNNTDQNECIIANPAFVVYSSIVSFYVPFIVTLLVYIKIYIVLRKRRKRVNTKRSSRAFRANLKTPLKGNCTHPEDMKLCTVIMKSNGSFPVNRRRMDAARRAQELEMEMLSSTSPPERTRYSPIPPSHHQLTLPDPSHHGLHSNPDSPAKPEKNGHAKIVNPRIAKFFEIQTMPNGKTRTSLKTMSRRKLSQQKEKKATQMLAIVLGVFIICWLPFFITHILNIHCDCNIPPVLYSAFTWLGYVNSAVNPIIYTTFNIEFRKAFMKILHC
In short: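 Rat striatal membranes in 50 mM potassium phosphate buffer (3 mg original tissue) incubated with 0.5 nM [3H]spiperone for 10 min at 37 °C. Nonspecific binding was defined with 10 μM 6,7-ADTN. Ki was calculated by Cheng–Prusoff; triplicates, 3–7 experiments.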

Work on CCCN(CCC)C1CCc2cccc(O)c2C1 (racemic) [8-OH-DPAT] yielded an AUC [1] of 213 pM/h/g, an AUC [2] of 104 pM/h/g and a Cmax [3] of 344 pM ml-1. It also gave a Cmax [4] of 63 pM ml-1, a bioavailability [5] of 2.4% and a Tmax at 1 µM [6] of 3 min. The half-life [7] was 72 min, the Behavioral response (Rattus norvegicus [8]) was “Active” and the ED50 (Rattus norvegicus [9]) was 7.9 µmol/kg. The ED50 (Rattus norvegicus [10]) was 0.052 µmol/kg, the ED50 (Rattus norvegicus [11]) was 7.9 µmol/kg and the ED50 (Rattus norvegicus [12]) was 0.063 µmol/kg. For the same molecule, the ED50 (Rattus norvegicus [13]) was 3 µmol/kg, the ED50 (Rattus norvegicus [14]) was 0.052 µmol/kg and the ED50 (Rattus norvegicus [15]) was “inactive”. The ED50 (Rattus norvegicus [16]) was “inactive”, the ED50 (Rattus norvegicus [17]) was “inactive” and the Reduction (Rattus norvegicus [18]) was 43%. The Reduction (Rattus norvegicus [19]) was “inactive”, the Reduction (Rattus norvegicus [20]) was 35% and the Ki (D(2) dopamine receptor) was 1360 nM.
